Assay outcomes as filed in PubChem BioAssay.
This is a sample that favours compounds with a hit; in the whole collection about 1.6% have one here.
MsrA act: bovine methionine sulfoxide reductase A activation; activation, % at 10.6 µM; AID 602163; purified bovine MsrA, absorbance read-out; 360,000 tested, 0.3% active; in the data active means activation above about 7.5%
p-CIP stab down: lowers stability of the mouse p/CIP coactivator protein; Q05BA5; F442A p/CIP-EGFP cells, EGFP fluorescence, 16 h; decrease of EGFP signal, % at 10 µM; 290,000 tested, 0.01% active;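 active means EGFP signal decrease of at least 30% at 10 µM or well 3 SD below plate mean, unless failing retest; inactive means the rest, including hits failing retest or dose response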
MT1-MMP act inh: MT1-MMP (human) activation inhibition. GFP/RFP ratio change, % at 20 µM. HT1080 RFP-PRO-GFP cells, GFP/RFP ratio fluorescence, overnight; percent of plate control window, DMSO zero. P50281. 360,000 tested, 0.061% active. AID 651647;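 active means GFP/RFP ratio change of at least 30% with cell ATP level not reduced by more than half and red fluorescence within 50% of control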
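system = RFP-PRO-GFP reporter HT1080 cells | dosing = 20 µM single dose, 1% DMSO | timing = overnight cell settling, then overnight compound exposure, 37 °C, 5% CO2 | read-out basis = GFP/RFP fluorescence ratio | controls = DMSO and RFP-L50D-GFP cell wells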
MsrA inhibitor: inhibits bovine methionine sulfoxide reductase A | AID 651718 | purified bovine MsrA, absorbance read-out | inhibition, % at 15.5 µM | 360,000 tested, 0.75% active
SKN-1 inh: inhibitors of C. elegans SKN-1; AID 624304; inhibition, % at 21.8 µM; 360,000 tested, 0.49% active; C. elegans VP596 Pgst-4::GFP/RFP ratio, acrylamide-induced, 24 h;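 active means interference check ratio from 0.5 to 1.5 plus GFP to RFP signal ratio inhibition reaching or exceeding a fixed threshold, cut at about 30% in these data, passing the limit was not always enough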
MsrA conf: confirmation of bovine MsrA inhibitors; shares compounds with MsrA inhibitor; purified bovine MsrA, absorbance read-out; inhibition, % at 15.5 µM; 2,300 tested, 41% active; AID 651822;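 further: coupled to thioredoxin reductase with NADPH and selenocystamine and DMSO as substrate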
Each line names hits and unclear results; the compound was inactive in the other large screens (follow-up assays come after a bar, where shown). Unless noted, no stated cut-off is given here; in the data, active means inhibition above about 4.5%; inactive means the rest.

Cc1ccc(NC2=C/C(=N/S(=O)(=O)c3cccs3)c3ccccc3C2=O)cc1C	none
COc1ccc(C2NC(=S)N(Cc3ccc(Cl)cc3)C(C)=C2C(C)=O)cc1 (stereo not drawn)	none (no result: MsrA act, p-CIP stab down, MT1-MMP act inh, SKN-1 inh)
Cc1cc(C)nc(N/N=C/c2ccc(N3CCOCC3)cc2)n1	MsrA inhibitor 6.6 | MsrA conf 6.1
COc1ccc(OC)c(/C=N/N=C(\N)c2nonc2N)c1	none
CCc1ccc2oc(-c3cccc(NC(=O)c4cccnc4)c3)nc2c1	none
CC(C)NC(=O)N(C)C[C@H]1OCc2cn(nn2)CCCC(=O)N([C@H](C)CO)C[C@@H]1C	none (no result: MsrA act, p-CIP stab down, MT1-MMP act inh, SKN-1 inh)
COC(=O)C1=C(C)N(C)C(=NCc2ccc(C(F)(F)F)cc2)NC1c1cccc(F)c1 (stereo not drawn)	none (no result: MsrA act, p-CIP stab down, MT1-MMP act inh, SKN-1 inh)
CCc1noc(C)c1C(=O)Nc1nc(-c2cc(C)ccc2C)c(C)s1	MsrA inhibitor 18.2 | MsrA conf 21.2
COc1ccc(/C=N/NC(=O)c2sc(C)nc2C)cc1	none
O=C(NC(=S)NNC(=O)c1cc2ccccc2cc1O)c1ccco1	MsrA inhibitor 6.5 | MsrA conf inactive
O=C(CSC(=S)N1CCCC1)N/N=C/c1c(O)[nH]c(=S)[nH]c1=O	MsrA inhibitor 5.2 (no result: p-CIP stab down) | MsrA conf 5.2
CCOC(=O)c1cc2c(=Cc3ccc(N(C)C)cc3)c3ccccc3n2[n+]1C	MsrA inhibitor 5.0 (no result: p-CIP stab down) | MsrA conf inactive
COC(=O)C1=C(C)N(CC(C)C)C(=S)NC1c1ccc(Cl)cc1 (stereo not drawn)	none (no result: MsrA act, p-CIP stab down, MT1-MMP act inh, SKN-1 inh)
C=CCOCCN(C)C1=NS(=O)(=O)c2cc([N+](=O)[O-])ccc21	MsrA inhibitor 13.8 | MsrA conf 7.2
C[C@@H]1CN(C(=O)OC(C)(C)C)CCN1c1ccc(N2CCN(Cc3ccccc3)[C@@H](C)C2)c(C#N)c1	none (no result: MsrA act, p-CIP stab down, MT1-MMP act inh, SKN-1 inh)
C=C(C)CNC(=S)N/N=C/c1ccc(N2CCOCC2)cc1	MsrA inhibitor 6.1 | MsrA conf 5.1
CC(=O)NC1CCCCN(C)C1=O (stereo not drawn)	none (no result: MsrA act, p-CIP stab down, MT1-MMP act inh, SKN-1 inh)
COc1ccc(-c2cc(C(F)F)n3ncc(C(=O)n4ccnc4C)c3n2)cc1	MsrA inhibitor 4.7 | MsrA conf 11
O=C(NCc1cccnc1)c1cc(C2CCCN(C(=O)c3ccccn3)C2)on1 (stereo not drawn)	MsrA inhibitor 48.4 (no result: p-CIP stab down) | MsrA conf inactive
Cc1ccc(Nc2ccc(C(F)(F)F)cc2[N+](=O)[O-])cc1	MsrA inhibitor 10.0 | MsrA conf 17.5
COC(=O)c1sccc1NC(=O)c1ccc(Br)o1	MsrA inhibitor 5.7 | MsrA conf inactive
CCn1ncc([N+](=O)[O-])c1C(=O)Nc1c(C)cccc1C	MsrA inhibitor 14 | MsrA conf 6.7
CCOC(=O)/C(C#N)=C/Nc1ccccc1NS(=O)(=O)c1cccc(C(C)=O)c1	MsrA inhibitor 6.0 | MsrA conf inactive
CC(=O)OCCn1c(C)[n+](CCOC(C)=O)c2cc(Cl)c(Cl)cc21	none
COc1ccc2c(c1)c(C(=O)N/N=C/c1ccc(O)c(O)c1)c(C)n2C	MsrA inhibitor 5.5 | MsrA conf inactive
O=C1OC(c2ccccc2)=N/C1=C\C=C\c1ccccc1[N+](=O)[O-]	none
Nc1ccc2nc(N)sc2c1	none (no result: p-CIP stab down)
CCOC(=O)Cc1csc(NC(=O)/C=C/c2ccco2)n1	MsrA inhibitor 7.8 | MsrA conf 4.6
CCOC(=O)c1sc(N)c(C(=O)Nc2ccccc2)c1C	MsrA inhibitor 4.8 | MsrA conf inactive
CC(=O)Nc1ccc(S(=O)(=O)NCC2CCN(C(=O)C(=O)c3cccs3)CC2)cc1	none (no result: MsrA act, p-CIP stab down, MT1-MMP act inh, SKN-1 inh)
O=C(Nc1ccccn1)c1cccs1	none
CC(C)(C)C(=O)Nc1ccc(F)cc1[N+](=O)[O-]	MsrA inhibitor 6.3 | MsrA conf 7.5
COc1ccc(/C=C/C(=O)Nc2ccccc2)cc1OC	none
Cn1c(=O)[nH]c(Nc2ccccc2)c([N+](=O)[O-])c1=O	MsrA inhibitor 6.4 | MsrA conf inactive
CC(C)C[C@H]1COc2cccc(NCCO)c2S(=O)(=O)N1	none (no result: MsrA act, p-CIP stab down, MT1-MMP act inh, SKN-1 inh)
CN(/N=C/c1cccs1)c1cc(=O)n(C)c(=O)[nH]1	MsrA inhibitor 9.0 | MsrA conf 5.8
